Test results reported in ChEMBL document CHEMBL1156731, “Antifungal activity of synthetic di(hetero)arylamines based on the benzo[b]thiophene moiety” (2008).
Converted amounts (≈) assume the structure as drawn.

Assays:
Type in all cases: functional
Candida albicans [1] = assay: Antifungal activity against Candida albicans ATCC 10231 after 48 hrs by broth macrodilution method; details: ATCC 10231, 48 h
Procedure, shortened: (§1)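 Yeasts grown 1 day on SDA at 37 °C, subcultured, suspended in saline and diluted in MOPS-buffered RPMI 1640 (pH 7.0) to 1-2 × 10^3 CFU/mL. Broth macrodilution per CLSI M27-A2, twofold dilutions 200-0.8 µg/mL (DMSO ≤2% final), aerobic, 37 °C, 48 h. MIC = 80% turbidity reduction vs drug-free control; MFC from SDA subculture at 37 °C. Three independent experiments in duplicate.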

Candida albicans [2] = assay: Antifungal activity against Candida albicans D5 after 48 hrs by broth macrodilution method; procedure, shortened: as §1
Aspergillus flavus = assay: Antifungal activity against Aspergillus flavus F44 after 3 days by broth macrodilution method; details: 72 h
Procedure, shortened: (§2)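 Aspergillus inoculum from 3-day SDA subcultures at 30 °C; conidial suspension in 0.85% saline, diluted in RPMI 1640 (L-glutamine, no bicarbonate, 0.165 M MOPS, pH 7.0) to 1-2 × 10^4 CFU/mL. Twofold dilutions 200-0.8 µg/mL from DMSO stock (final DMSO ≤2%); macrodilution per CLSI M38-A, 30 °C, 3 days. MIC = lowest concentration giving 80% turbidity reduction vs drug-free control; MFC by subculture on SDA. Three independent experiments in duplicate.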

Pichia kudriavzevii = assay: Antifungal activity against Candida krusei ATCC 6258 after 48 hrs by broth macrodilution method; details: ATCC 6258, 48 h; procedure, shortened: as §1
Trichophyton rubrum = assay: Antifungal activity against Trichophyton rubrum FF5 after 5 days by broth macrodilution method; details: 120 h
Procedure, shortened: (§3)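 Dermatophytes grown 5 days on SDA at 30 °C, subcultured. Conidial suspensions in saline were adjusted in MOPS-buffered RPMI 1640 (pH 7.0) to 1-2 × 10^4 CFU/mL. Macrodilution adapted from CLSI M38-A with 200-0.8 µg/mL twofold dilutions (DMSO ≤2%), incubated at 30 °C for 5 days. MIC at 80% turbidity reduction vs control; MFC by SDA subculture at 30 °C. Triplicate experiments in duplicate.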

Aspergillus fumigatus = assay: Antifungal activity against Aspergillus fumigatus ATCC 46645 after 3 days by broth macrodilution method; details: ATCC 46645, 72 h; procedure, shortened: as §2
Candida tropicalis = assay: Antifungal activity against Candida tropicalis ATCC 13803 after 48 hrs by broth macrodilution method; details: ATCC 13803, 48 h; procedure, shortened: as §1
Microsporum canis = assay: Antifungal activity against Microsporum canis FF1 after 5 days by broth macrodilution method; details: 120 h; procedure, shortened: as §3
[3] = system: Trichophyton mentagrophytes; assay: Antifungal activity against Trichophyton mentagrophytes FF7 after 5 days by broth macrodilution method; details: 120 h; procedure, shortened: as §3
Nannizzia gypsea = assay: Antifungal activity against Microsporum gypseum FF3 after 5 days by broth macrodilution method; details: 120 h; procedure, shortened: as §3
Epidermophyton floccosum = assay: Antifungal activity against Epidermophyton floccosum FF9 after 5 days by broth macrodilution method; details: 120 h; procedure, shortened: as §3
Aspergillus niger = assay: Antifungal activity against Aspergillus niger ATCC 16404 after 3 days by broth macrodilution method; details: ATCC 16404, 72 h; procedure, shortened: as §2
Nakaseomyces glabratus = assay: Antifungal activity against Candida glabrata D10R after 48 hrs by broth macrodilution method
Procedure, shortened: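 Broth macrodilution per CLSI M27-A2 (minor modifications). Inoculum 1-2 × 10^3 CFU/mL in RPMI 1640 with L-glutamine, MOPS-buffered 0.165 M, pH 7.0. Twofold dilutions 200-0.8 µg/mL from DMSO stock (final DMSO ≤2%). Aerobic, 37 °C, 48 h. MIC = lowest concentration giving 80% turbidity reduction versus drug-free control. Three independent experiments in duplicate.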

## CCOC(=O)c1sc2ccccc2c1Nc1ccc(F)cc1
Candida albicans [1]
  MFC: > 200 µg/mL
  MIC: > 200 µg/mL
Candida albicans [2]
  MFC: > 200 µg/mL
  MIC: > 200 µg/mL
Aspergillus flavus
  MFC: > 200 µg/mL
  MIC: > 200 µg/mL
Pichia kudriavzevii
  MFC: > 200 µg/mL
  MIC: > 200 µg/mL
Trichophyton rubrum
  MFC: > 200 µg/mL
  MIC: > 200 µg/mL
Aspergillus fumigatus
  MFC: > 200 µg/mL
  MIC: > 200 µg/mL
Candida tropicalis
  MFC: > 200 µg/mL
  MIC: > 200 µg/mL
Microsporum canis
  MFC: > 200 µg/mL
  MIC: > 200 µg/mL
[3]
  MFC: > 200 µg/mL
  MIC: > 200 µg/mL
Nannizzia gypsea
  MFC: > 200 µg/mL
  MIC: > 200 µg/mL
Epidermophyton floccosum
  MFC: > 200 µg/mL
  MIC: > 200 µg/mL
Aspergillus niger
  MFC: > 200 µg/mL
  MIC: > 200 µg/mL
Nakaseomyces glabratus
  MFC: > 200 µg/mL
  MIC: > 200 µg/mL

## OC(Cn1cncn1)(Cn1cncn1)c1ccc(F)cc1F [FLUCONAZOLE]
Candida albicans [1]
  MFC: > 128 µg/mL
  MIC: 1 µg/mL (≈ 3.27 µM)
Candida albicans [2]
  MFC: > 128 µg/mL
  MIC: > 128 µg/mL
Pichia kudriavzevii
  MFC: 64 µg/mL (≈ 209 µM)
  MIC: 64 µg/mL (≈ 209 µM)
Trichophyton rubrum
  MFC: 32 µg/mL (≈ 104 µM)
  MIC: 16 µg/mL (≈ 52.2 µM)
Candida tropicalis
  MFC: > 128 µg/mL
  MIC: 4 µg/mL (≈ 13.1 µM)
Microsporum canis
  MFC: 128 µg/mL (≈ 418 µM)
  MIC: 128 µg/mL (≈ 418 µM)
[3]
  MFC: 32 µg/mL (≈ 104 µM)
  MIC: 16 µg/mL (≈ 52.2 µM)
Nannizzia gypsea
  MFC: > 128 µg/mL
  MIC: > 128 µg/mL
Epidermophyton floccosum
  MFC: 16 µg/mL (≈ 52.2 µM)
  MIC: 16 µg/mL (≈ 52.2 µM)
Nakaseomyces glabratus
  MFC: 32 µg/mL (≈ 104 µM)
  MIC: 32 µg/mL (≈ 104 µM)

## CCOC(=O)c1sc2ccccc2c1Nc1ccc(O)cc1
Candida albicans [1]
  MFC: > 200 µg/mL
  MIC: > 200 µg/mL
Candida albicans [2]
  MFC: > 200 µg/mL
  MIC: > 200 µg/mL
Aspergillus flavus
  MFC: > 200 µg/mL
  MIC: > 200 µg/mL
Pichia kudriavzevii
  MFC: > 200 µg/mL
  MIC: > 200 µg/mL
Trichophyton rubrum
  MFC: 6.25 µg/mL (≈ 19.9 µM)
  MIC: 6.25 µg/mL (≈ 19.9 µM)
Aspergillus fumigatus
  MFC: > 200 µg/mL
  MIC: > 200 µg/mL
Candida tropicalis
  MFC: > 200 µg/mL
  MIC: > 200 µg/mL
Microsporum canis
  MFC: 1.56 µg/mL (≈ 4.98 µM)
  MIC: 1.56 µg/mL (≈ 4.98 µM)
[3]
  MFC: 6.25 µg/mL (≈ 19.9 µM)
  MIC: 6.25 µg/mL (≈ 19.9 µM)
Nannizzia gypsea
  MFC: 12.5 µg/mL (≈ 39.9 µM)
  MIC: 6.25 µg/mL (≈ 19.9 µM)
Epidermophyton floccosum
  MFC: 12.5 µg/mL (≈ 39.9 µM)
  MIC: 3.13 µg/mL (≈ 9.99 µM)
Aspergillus niger
  MFC: > 200 µg/mL
  MIC: > 200 µg/mL
Nakaseomyces glabratus
  MFC: > 200 µg/mL
  MIC: > 200 µg/mL

## CCOC(=O)c1sc2ccccc2c1Nc1ccc(OC)cc1OC
Candida albicans [1]
  MFC: > 200 µg/mL
  MIC: > 200 µg/mL
Candida albicans [2]
  MFC: > 200 µg/mL
  MIC: > 200 µg/mL
Aspergillus flavus
  MFC: > 200 µg/mL
  MIC: > 200 µg/mL
Pichia kudriavzevii
  MFC: > 200 µg/mL
  MIC: > 200 µg/mL
Trichophyton rubrum
  MFC: > 200 µg/mL
  MIC: > 200 µg/mL
Aspergillus fumigatus
  MFC: > 200 µg/mL
  MIC: > 200 µg/mL
Candida tropicalis
  MFC: > 200 µg/mL
  MIC: > 200 µg/mL
Microsporum canis
  MFC: > 200 µg/mL
  MIC: > 200 µg/mL
[3]
  MFC: > 200 µg/mL
  MIC: > 200 µg/mL
Nannizzia gypsea
  MFC: > 200 µg/mL
  MIC: > 200 µg/mL
Epidermophyton floccosum
  MFC: > 200 µg/mL
  MIC: > 200 µg/mL
Aspergillus niger
  MFC: > 200 µg/mL
  MIC: > 200 µg/mL
Nakaseomyces glabratus
  MFC: > 200 µg/mL
  MIC: > 200 µg/mL

## CCOC(=O)c1sc2ccccc2c1Nc1ccc(OC)cc1
Candida albicans [1]
  MFC: > 200 µg/mL
  MIC: > 200 µg/mL
Candida albicans [2]
  MFC: > 200 µg/mL
  MIC: > 200 µg/mL
Aspergillus flavus
  MFC: > 200 µg/mL
  MIC: > 200 µg/mL
Pichia kudriavzevii
  MFC: > 200 µg/mL
  MIC: > 200 µg/mL
Trichophyton rubrum
  MFC: > 200 µg/mL
  MIC: > 200 µg/mL
Aspergillus fumigatus
  MFC: > 200 µg/mL
  MIC: > 200 µg/mL
Candida tropicalis
  MFC: > 200 µg/mL
  MIC: > 200 µg/mL
Microsporum canis
  MFC: > 200 µg/mL
  MIC: > 200 µg/mL
[3]
  MFC: > 200 µg/mL
  MIC: > 200 µg/mL
Nannizzia gypsea
  MFC: > 200 µg/mL
  MIC: > 200 µg/mL
Epidermophyton floccosum
  MFC: > 200 µg/mL
  MIC: > 200 µg/mL
Aspergillus niger
  MFC: > 200 µg/mL
  MIC: > 200 µg/mL
Nakaseomyces glabratus
  MFC: > 200 µg/mL
  MIC: > 200 µg/mL

## CCOC(=O)c1sc2ccccc2c1Nc1cccnc1
Candida albicans [1]
  MFC: > 200 µg/mL
  MIC: > 200 µg/mL
Candida albicans [2]
  MFC: > 200 µg/mL
  MIC: > 200 µg/mL
Aspergillus flavus
  MFC: > 200 µg/mL
  MIC: > 200 µg/mL
Pichia kudriavzevii
  MFC: > 200 µg/mL
  MIC: > 200 µg/mL
Trichophyton rubrum
  MFC: > 50 µg/mL
  MIC: 3.13 µg/mL (≈ 10.5 µM)
Aspergillus fumigatus
  MFC: > 200 µg/mL
  MIC: > 200 µg/mL
Candida tropicalis
  MFC: > 200 µg/mL
  MIC: > 200 µg/mL
Microsporum canis
  MFC: > 50 µg/mL
  MIC: 3.13 µg/mL (≈ 10.5 µM)
[3]
  MFC: > 50 µg/mL
  MIC: 3.13 µg/mL (≈ 10.5 µM)
Nannizzia gypsea
  MFC: > 50 µg/mL
  MIC: 6.25 µg/mL (≈ 20.9 µM)
Epidermophyton floccosum
  MFC: > 50 µg/mL
  MIC: 6.25 µg/mL (≈ 20.9 µM)
Aspergillus niger
  MFC: > 200 µg/mL
  MIC: > 200 µg/mL
Nakaseomyces glabratus
  MFC: > 200 µg/mL
  MIC: > 200 µg/mL
